# Compound activity deposited in PubChem by several laboratories.
# Only some compounds are listed: those with a hit (about 2.6% of all), similar ones and a draw of the others.
# SENP6 block: SENP6 protease inhibition; 330,000 tested, 1.8% active; AID 2599; inhibition, % at 10 µM; Recombinant SENP6 catalytic domain, aminoluciferin luminescence;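 active = inhibition above about 50% at the single tested dose, limit read from the data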;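 also: plate controls were DMSO wells with enzyme for no effect and DMSO wells lacking enzyme for full effect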
# SENP8 block-1: inhibitors of human SENP8 protease | Q96LD8 | AID 2540 | purified SENP8, Z-RLRGG-aminoluciferin cleavage, luminescence | 330,000 tested, 1.2% active | inhibition, % at 10 µM; in the data active = inhibition above about 50%
# Target sequence (Q96LD8 whole entry, looked up): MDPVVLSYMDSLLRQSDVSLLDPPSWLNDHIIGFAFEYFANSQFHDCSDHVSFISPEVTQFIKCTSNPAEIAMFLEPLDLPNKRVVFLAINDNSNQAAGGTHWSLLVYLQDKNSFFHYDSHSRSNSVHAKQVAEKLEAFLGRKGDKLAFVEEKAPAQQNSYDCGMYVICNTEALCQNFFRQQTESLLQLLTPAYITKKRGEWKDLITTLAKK
# UCH37 DUB inh: human UCH37 deubiquitinating enzyme inhibition; Q9Y5K5; purified proteasome/UCH37, Ub-AMC cleavage fluorescence; AID 588478; 330,000 tested, 0.33% active; inhibition, % (concentration not given with the values);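 active = mean inhibition over replicate wells above about 20%, limit read from the data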;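 also: 0% = compound-free wells with enzyme and 100% = wells lacking proteasome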
#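 Assay system: Proteasome-bound UCH37. Buffer or medium: pH 7.4 Tris-HCl (50 mM) with ovalbumin, ATP-MgCl2, DTT. Incubation: 30 min preincubation with enzyme, 25 min cleavage at room temperature. Measured by: fluorescence, ex 355 nm, em 460 nm. Read-out basis: percent inhibition. Control set: wells without proteasome as full block, compound-free enzyme plus substrate as uninhibited.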
# SENP7 inh: blocks the human protease SENP7. inhibition, % at 5 µM. Q9BQF6. 330,000 tested, 1.5% active. recombinant SENP7, Z-RLRGG-aminoluciferin luminescence, 40 min;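 active = inhibition above about 50% at the single test dose, limit read from the data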;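 also: plate controls were DMSO with enzyme for no effect and no enzyme buffer wells for full effect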
# SENP1 FRET inh: SENP1 (human) catalytic domain inhibition; AID 624204; Q9P0U3; inhibition, % at 10 µM; recombinant SENP1 catalytic domain, CyPet-SUMO1-YPet FRET cleavage; 360,000 tested, 0.21% active;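 active = inhibition at least 30% at 10 µM, raw YFP signal under a set limit, fluorescence ratio 0.5 to 1.5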;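 also: 0% = enzyme with DMSO and 100% = no enzyme wells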
# Target sequence (Q9P0U3 419-644 limits assumed): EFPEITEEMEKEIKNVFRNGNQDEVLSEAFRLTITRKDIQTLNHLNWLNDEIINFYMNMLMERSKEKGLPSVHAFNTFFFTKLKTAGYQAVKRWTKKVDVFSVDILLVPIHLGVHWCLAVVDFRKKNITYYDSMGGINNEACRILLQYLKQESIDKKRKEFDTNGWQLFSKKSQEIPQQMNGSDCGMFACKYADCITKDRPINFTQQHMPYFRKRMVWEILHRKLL
#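 System: Recombinant human SENP1 catalytic domain, His6-tagged | Incubation: Enzyme reaction for 50 min at room temperature, dark | Medium: Tris pH 8 with BME, BSA, NP40 and catalase | Also added: 25 nM SUMO1 FRET substrate | Compound: 10 µM single point, 0.5% DMSO | Measured by: FRET fluorescence in CFP and YFP emission channels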
# SENP8 block-2: SENP8 (human) protease inhibition | recombinant SENP8, Nedd8 substrate fluorescence | Q96LD8 | AID 602440 | inhibition, % at 20 µM | 360,000 tested, 0.64% active; in the data active = inhibition mostly above about 40%, no sharp cut-off; inactive = mostly below about 27%
# An asterisk follows results filed as active; x = no result shown; ! = a repeat was not active.
SMILES,SENP6 block,SENP8 block-1,UCH37 DUB inh,SENP7 inh,SENP1 FRET inh,SENP8 block-2
CCOc1ccc(C(=O)Nc2cccc([N+](=O)[O-])c2)cc1Br,8,-1,0,56*,1,15
Cc1cc(C(=O)COC(=O)c2ccncc2)c(C)n1Cc1ccco1,-6,-10,1,6,-7,5
Cc1ccc(NC(=O)C(CN(C)C)=NO)cc1,x,x,2,x,x,x
CCCN1C(=O)C2(C(C(=O)c3ccc(C)o3)=C(O)C(=O)N2CCCN2CCOCC2)c2ccccc21 (centres undefined),-17,-3,21*,-6,-2,-7
O=C1c2ccccc2C(=O)N1/N=C/c1ccc(O)c(O)c1O,x,x,x,x,19,83*
CN1C(=S)SC(N(O)C(=O)Nc2cccc3ccccc23)C1(C)C (centres undefined),57*,23,-2,26,-8,-433
O=C1/C(=C\c2ccc(Br)o2)Cc2ccccc21,73*,43,x,22,-48,-43
CCOc1ccc(C=NOCC(=O)NCc2ccc3c(c2)OCO3)cc1OC,x,x,2,x,x,x
COc1ccc(-c2cn3cccc(C)c3n2)cc1Br,-9,59*,-1,68*,-1,-60
COc1cc(C=NNc2ccccn2)cc(OC)c1O,x,x,11,x,x,x
O=[N+]([O-])c1ccc(CCNc2cccc3ccccc23)c([N+](=O)[O-])c1,55*,36,x,12,0,-25
Cc1nc2ccc(NC(=O)c3ccccc3)cc2s1,-11,4,0,1,-1,2
COc1cc([N+](=O)[O-])cc(/C=N/NC(=O)c2cc(C)nc3ccccc23)c1O,-19,-11,x,-6,40*,30
O=[N+]([O-])c1ccccc1N=Nc1ccc(O)cc1O,x,x,21*,x,7,65*
c1ccc2sc(SCSc3nc4ccccc4s3)nc2c1,-4,-5,1,-5,0,18
O=C(Nc1sc2c(c1C(=O)O)CCC2)c1ccccc1Cl,17,-13,8,-1,3,-29
Cc1nc(NN=Cc2ccc3c(c2)OCO3)sc1C,x,x,-6,x,x,x
C=CCOc1ccc(/C=C2\SC(=S)N(C(C(=O)O)c3ccccc3)C2=O)cc1 (centres undefined),x,x,12,x,-12,42*
O=C(Oc1ccc(-c2nnco2)cc1)c1ccco1,-4,-6,5,8,3,17
O=C(c1nn(Cc2ccccc2)c(=O)c2ccccc12)N1CCc2ccccc2C1,8,3,-1,6,1,20
COC(CNC(=O)c1ccc2c3c(onc13)-c1ccccc1C2=O)OC,45,23,20*,25,8,102*
COc1cc(/C=C2/S/C(=N/S(=O)(=O)Cc3ccccc3)NC2=O)c([N+](=O)[O-])cc1OC,9,2,10,6,11,42*
O/C=c1\ccc2cccc3nc(C(F)(F)F)nc1c23,15,15,17,3,-22,46*
O=[N+]([O-])c1ccc(C2CCCCC2=NOCc2cccc(F)c2)c([N+](=O)[O-])c1 (centres undefined),x,x,6,x,x,x
CC12CCC(C/C1=N\N=C1\NC(=O)/C(=C\c3ccc(Cl)cc3)S1)C2(C)C (centres undefined),-6,-19,x,-3,3,40*
SMILES,SENP6 block,SENP8 block-1,UCH37 DUB inh,SENP7 inh,SENP1 FRET inh,SENP8 block-2
COC(=O)Nc1nnc(-c2ccccc2OC)s1,42,33,-32,67*,-9,-168
Cc1cccc(N2C(=O)N3[C@H]4c5ccccc5OC[C@@H]4[C@@H](c4ccccc4)[C@@]3(C)C2=O)c1,-3,8,26*,-2,0,10
COc1ccc(C(=O)OCC(=O)c2cc(OC)ccc2OC)c(OC)c1,-6,-13,0,-4,0,-302
Oc1ccc(/C=N/NC(=S)Nc2cccnc2)c(O)c1O,x,x,x,x,-11,56*
Cc1ccccc1-c1cn(-c2ccccc2)c(=S)[nH]1,-28,8,0,6,-1,-21
Nc1ccc(N)c(C(=O)O)c1,-53,17,x,4,38*,-13
COc1ccc(-c2nn(-c3ccccc3)cc2C=Nn2cnnc2)cc1OC,x,x,0,x,x,x
Cn1c(=O)[nH]c(=O)c2c1nc(NN=Cc1ccncc1)n2Cc1ccc(F)cc1,x,x,-1,x,x,x
Cc1ccc(/C(N)=N/OC(=O)CCC2CCCCC2)cc1,-13,-9,2,1,2,8
Cc1ccc(Cn2ccc(=O)c(OCc3c(Cl)cccc3Cl)c2C)cc1,-5,2,25*,5,-4,8
COc1ccc(O)c(C=NN=C2C(=O)Nc3ccccc32)c1,x,x,4,x,x,x
C=C1C(=O)O[C@@H]2[C@H]1[C@@H](OC(=O)/C(C)=C/C)CC(C)=CC(=O)C=C(C)[C@@H]2O,x,x,-1,x,x,x
O=C(NN=Cc1ccccn1)c1ccc(NC(=O)c2ccc(F)cc2)cc1,x,x,2,x,x,x
Cc1cc(C)c2c(c1)C(=c1sc3n(c1=O)CN(c1ccccc1)CN=3)C(=O)N2,x,x,5,x,x,x
COC1=C(Nc2ccc(O)cc2)C(=O)c2ccccc2C1=O,23,8,10,12,2,2
COc1cc(C=NNC(=O)CSc2cc(C)c(Br)cc2C)ccc1O,x,x,0,x,x,x
O=C1CS/C(=N/N=Cc2c[nH]c3ccccc23)N1,x,x,2,x,x,x
CCOc1cc(C2Nc3cccc4cccc(c34)N2)ccc1O,31,2,-30,2,-25,59*
COc1cc(OC)cc(-c2nc3ccccc3c(=O)o2)c1,-12,-6,-4,-5,0,14
CC1=NN(c2ccccc2)C(=O)/C1=C\c1c(C)[nH]n(-c2ccccc2)c1=O,2,3,4,7,3,42*
CCCc1nnc(NC(=O)CS(=O)(=O)c2ccccc2)s1,-12,-4,1,-2,-2,8
Cc1ccc(S(=O)(=O)NC2=C(N3CCN(c4ccccc4F)CC3)C(=O)c3ccccc3C2=O)cc1,26,0,-1,27,-5,46*!
CC(=NOC(=O)C1CC1)c1cc(-c2ccc(Cl)cc2)no1,x,x,1,x,x,x
CC1=NN(/C(=N/c2nnc(C)s2)Nc2ccc(C)cc2)[C@H](c2ccc(C)cc2)S1,x,x,5,x,x,x
CC(=O)N(C1=C(O)c2ccccc2C(=O)C1=O)C1CCCCC1,3,5,5,8,-3,19
O=C(O)c1cccc2c1C(=O)c1cc([N+](=O)[O-])cc([N+](=O)[O-])c1-2,x,x,x,x,-3,44*
O=C(/C=C/c1ccc(Cl)cc1)N(Cc1ccccc1)c1ccccn1,-2,6,27*,0,0,12
Cc1ccc(-c2cc(-c3ccccc3)nc(NN=Cc3cccnc3)n2)cc1,x,x,-20,x,x,x
Cc1ccc2nc(N3C(=O)C(O)=C(C(=O)c4ccco4)C3c3ccc(C)o3)sc2c1 (centres undefined),20,18,x,0,-37,-40
CCCOc1ccc(/C=C2\SC(=S)N(CC3CCCO3)C2=O)cc1 (centres undefined),-4,-19,5,-5,-8,49*
